# The list is not random: actives were taken first. Their share in the collection is about 4.9%.
# STAT1 act = STAT1 signaling activators, primary screen, cell-based, HTS, luciferase reporter; activation (% of control), % at 5.5 µM; 200,000 tested, 2.6% active; NIH 3T3 STAT1-luciferase reporter, IFN-gamma, luminescence; 100% = IFN-gamma alone, no compound; AID 932, 2007;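 active means activation above the screen-wide mean activation plus 3 SD, cut at about 130% in these data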;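 further: raw ratio to IFN-gamma control signal so 100% means no change and 0% no light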
# STAT3 act = IL-6 driven STAT3 reporter potentiators, primary screen, U3A cells, luciferase, luminescence, MLSCN library; IL-6 STAT3-luciferase reporter; 100% = signal with IL-6 EC80 alone; 190,000 tested, 0.91% active; AID 871, 2007; activation (% of control), % at 5.6 µM;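 active means activation above the screen-wide mean of compound activation plus 3 SD, cut at about 130% in these data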;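 further: 0% = background luminescence of wells with medium and substrate only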
#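 Material: STAT3-luciferase reporter U3A cells; Probe or stimulus: IL-6 (33 ng/mL); Incubation: compound pre-incubation 1 h before IL-6, then 6 h stimulation at 37 °C; Technique: luminescence from STAT3-driven luciferase reporter; Evaluation: % activation versus median of IL-6-stimulated wells; Controls: IL-6-only high control.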
# APP 5'UTR act = activators of APP 5'UTR luciferase reporter, primary screen, SH-SY5Y cells. SH-SY5Y APP 5'UTR luciferase reporter, luminescence; zero percent = DMSO vehicle wells. activation, % at 2 µM. 190,000 tested, 1% active;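 active means activation above a set limit, based on mean plus 3 SD of controls, cut at about 140% in these data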
# STAT1 blocker = STAT1 signaling inhibitors, primary screen, cell-based, HTS, luciferase reporter; 200,000 tested, 0.35% active; inhibition, % at 5.5 µM; NIH 3T3 STAT1-luciferase reporter, IFN-gamma, luminescence;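 active means inhibition above a set limit, the mean inhibition across all tested compounds plus 3 SD, cut at about 34% in these data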;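 further: 0% = IFN-gamma with DMSO and 100% = IFN-gamma with 300 µM nifuroxazide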
# NF-kB expr up = activators of NF-kB expression in neurons, primary screen, cell-based, HTS | human neuronal cells, NF-kB reporter expression; hits give high values | fold change at 12.5 µM | 190,000 tested, 1.6% active | AID 1239, 2008; in the data active means fold change above about 3.3
# STAT3 inh = IL-6 driven STAT3 reporter inhibitors, primary screen, U3A cells, luciferase, luminescence, MLSCN library; IL-6 STAT3-luciferase reporter; host cell line lacks STAT1; inhibition, % at 5.5 µM; 190,000 tested, 0.89% active; AID 862, 2007;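 active means inhibition above the mean inhibition across all screened compounds plus 3 SD, cut at about 44% in these data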;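 further: 0% = DMSO only wells and 100% = 100 µM nifuroxazide control wells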
# Numbers without * were called inactive; nt = not tested or not shown.
SMILES,STAT1 act,STAT3 act,APP 5'UTR act,STAT1 blocker,NF-kB expr up,STAT3 inh
COc1ccc(-c2csc(NCc3ccco3)n2)cc1,135*,105,158*,-37,6.2*,1
COc1cccc2cc(-c3cn4cccc(C)c4n3)c(=O)oc12,136*,105,57,-39,nt,-3
CCO[C@@H]1OC(C(=O)N2CCN(Cc3ccc4c(c3)OCO4)CC2)=C[C@H](C2CCCCC2)[C@H]1CCCO,99,nt,0,2,0.47,nt
COc1ccc(/C=C/C(=O)NCCN=C2NS(=O)(=O)c3ccccc32)cc1,105,95,-18,-7,1.1,13
Cc1cccc(OCCn2c(=O)n(C)c3ccccc32)c1,143*,120,85,-47,3.6*,-20
Cc1nc2ccc([N+](=O)[O-])cc2nc1C,100,93,5,-1,1.4,12
C=CCN=C(NC#N)SCC(=O)c1cccc(OC)c1,137*,117,30,-41,2.1,-18
CCOc1cc(C(=O)Nc2ccncc2)cc(OCC)c1OCC,92,94,-15,7,1.9,9
O=C(N/N=C/c1cccs1)c1n[nH]c2c1CCC2,130*,79,6,-33,3,24
CC1=NN(c2ccc([N+](=O)[O-])cc2)C(=O)/C1=C\N(C)C,103,106,-8,-1,1.2,-10
Cc1ccc(/C=C2\OC(=O)c3ccccc32)cc1,146*,157*,106,-50,5.7*,-54
O=C(NCCSc1ccccc1)c1ccccc1Cl,141*,113,100,-45,4.7*,-12
CC(C)COc1ccc(C(=O)Nc2ccc(SC(F)F)cc2)cc1,113,97,74,-15,1.7,3
O=C(/C=C/c1cccs1)Nc1ccc(Br)cn1,178*,133*,-92,-86,5.6*,-39
COc1ccc(C(=O)Nc2ccc(S(=O)(=O)Nc3onc(C)c3C)cc2)c(OC)c1,102,100,0,-3,1.2,1
Cc1cc2cc(C=C(C#N)C#N)c(Cl)nc2cc1C,123,97,-1,-24,1.2,2
C(=N\Nc1nc(Nc2ccccc2)nc(N2CCCCC2)n1)/c1ccco1,108,94,13,-11,0.92,10
C=CCNC(=O)Nc1ccc(Cl)cn1,96,94,-12,5,2.3,10
CC(=O)NCCNC(=O)c1ccc(CSc2ccc(Cl)cc2)cc1,142*,121,147*,-46,1.2,-22
Brc1ccc(-c2ccc(/C=N/Nc3nc4ccccc4[nH]3)o2)cc1,138*,112,85,-42,1.7,-12
COc1ccc(-c2nc3ccccc3c(=O)o2)cc1OC,97,92,17,3,1.1,20
O=c1c2oc3ccccc3c2ncn1Cc1ccccc1F,110,107,4,-11,3.5*,0
CCN1CCN(C(=O)C(N)Cc2ccccc2)CC1 (stereo not given),103,105,-6,-5,1.1,0
CCOc1cc(S(=O)(=O)n2ccnc2)ccc1Cl,99,102,-10,1,3.6*,7
Nc1cccc(-c2cn3cc(C(F)(F)F)cc(Cl)c3n2)c1,130*,108,nt,-33,6.8*,-4
SMILES,STAT1 act,STAT3 act,APP 5'UTR act,STAT1 blocker,NF-kB expr up,STAT3 inh
CCCCCCCC#Cc1ccccc1/C=N/S(=O)c1ccc(C)cc1 (stereo not given),102,102,-19,-2,0.95,-5
O=C(COC(=O)[C@H](Cc1ccccc1)NC(=O)c1ccco1)NCc1ccccc1,101,114,nt,-1,1,-18
CC(=O)c1ccc(NC(=O)CN2C(=O)/C(=C/C=C/c3ccccc3)SC2=S)cc1,110,103,16,-11,0.98,-4
COC(=O)c1ccccc1NC(=O)CSc1nc(C)cc(C)n1,99,97,0,1,0.89,9
Cc1ccc(-c2nc(N/N=C/c3ccncc3)c3ccccc3n2)cc1,29,25,31,78*,2.4,90*
O=C(N/N=C/c1ccc2c(c1)OCO2)c1cc(-c2ccccc2)nc2ccccc12,94,93,-5,6,1.3,8
O=C(NCCO)C1CCN(C(=O)c2ccc(-c3ccccc3)cc2)CC1,96,97,5,2,1.1,7
Cc1ccccc1NC(=O)N1CCN(C/C=C/c2ccccc2)CC1,100,87,12,0,1,23
C=C(C)CSc1nc2c(c(=O)[nH]c(=O)n2C)n1CCC(C)C,98,108,-1,2,0.72,0
CS(=O)(=O)N1N=C(c2ccc(Br)cc2)CC1c1cccs1 (stereo not given),114,110,8,-19,2,-12
COc1ccc(Cl)cc1NC(=S)N(CCN1CCOCC1)C1CCN(C(C)=O)CC1,106,101,-10,-7,0.89,1
Cc1ccc(CNC(=O)CN(C)S(=O)(=O)c2cccs2)cc1,101,104,-10,-3,1.3,7
CC1=CC(C)=Nc2ccc(C)cc2N1,139*,110,21,-42,0.75,-3
C/C(=N\NC(=O)c1ccc(Cl)c(Cl)c1)c1ccc(Br)s1,108,100,-52,-9,1.1,5
O=C(c1ccccc1)c1cccs1,97,97,5,2,nt,8
O=C(Nc1cccc2nsnc12)c1ccc2c(c1)OCCO2,132*,100,73,-35,1.9,3
c1ccc(Nc2ncnc3c2oc2ccccc23)cc1,132*,102,51,-35,2.2,0
Cc1ccc(C2=N/C(=C\N3CCCCC3)C(=O)O2)cc1,142*,100,100,-45,3.3,8
Nc1nnc(SCc2coc(-c3ccc(Cl)cc3)n2)s1,143*,96,46,-47,1.9,6
O=C(NC(=S)Nc1cccnc1)c1cc2ccccc2o1,131*,97,-3,-35,1.9,8
COc1cc(-c2nc(C)c(C(C)=O)n2O)ccc1OCC(=O)Nc1ccc(Cl)cc1,113,98,-5,-17,1,8
CCCCNC(=S)Nc1cccc(C(C)=O)c1,96,100,-2,4,1.7,-2
O=C(O)c1ccc(/C=C2\SC(=Nc3ccccc3)N(c3ccccc3)C2=O)cc1,96,106,-16,4,1,2
CCSc1nnc(NC(=O)c2ccccc2C)s1,138*,101,56,-44,2.4,6
CCOC(=O)c1cc(C(C)=O)c(=O)[nH]c1C,104,99,222*,-5,1.1,4
